Assay results: ChEMBL document CHEMBL1158168, “Condensed bridgehead nitrogen heterocyclic system: synthesis and pharmacological activities of 1,2,4-triazolo-[3,4-b]-1,3,4-thiadiazole derivatives of ibuprofen and biphenyl-4-yloxy acetic acid” (Eur J Med Chem, 2008)
≈ marks a conversion by molar mass, not a printed value. Calls of active or inactive are those of the source. The rule behind the calls is not given here.

What was measured:
Escherichia coli = assay: Antibacterial activity against sEscherichia coli ATCC 25922 by cup plate method; assay type: functional
In short: (§1)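 Cup-plate diffusion on nutrient agar, with compounds dissolved in DMF. Compounds were tested at 200, 100, 50 and 25; those inhibiting at 25 were also tested at 12.5 and 6.25. MIC is the lowest concentration preventing visible growth on the plate.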

Candida albicans = assay: Antimicrobial activity against Candida albicans ATCC 2091 by cup plate method; assay type: functional
In short: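 Candida albicans grown on Sabouraud dextrose medium and tested by cup-plate diffusion, with compounds dissolved in DMF. Compounds were tested at 200, 100, 50 and 25; those inhibiting at 25 were also tested at 12.5 and 6.25. MIC is the lowest concentration preventing visible growth.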

Rattus norvegicus [1] = assay: Antiinflammatory activity in Wistar albino rat assessed as inhibition of carrageenan-induced paw edema administered at equimolar oral dose relative to 10 mg/kg fluribiprofen measured 4 hrs after carrageenan challenge; assay type: functional
In short: (§2)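 Wistar rats of either sex (180-200 g), six per group, dosed orally in a 0.5% CMC vehicle. One hour later, 0.1 mL of […] in 0.9% NaCl was injected sub-plantar into the right hind paw. Paw volume was read by plethysmometer before and 4 h after carrageenan, and percent inhibition was calculated.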

Staphylococcus aureus = assay: Antibacterial activity against Staphylococcus aureus ATCC 19433 by cup plate method; assay type: functional; in short: as §1
Rattus norvegicus [2] = assay: Antiinflammatory activity in Wistar albino rat assessed as inhibition of carrageenan-induced paw edema administered at equimolar oral dose relative to 70 mg/kg ibuprofen measured 4 hrs after carrageenan challenge; assay type: functional; in short: as §2
Rattus norvegicus [3] = assay: Inhibition of lipid peroxidation in rat assessed as malondialdehyde level per 100 mg of tissue administered at equimolar oral dose relative to 210 mg/kg ibuprofen; assay type: functional
In short: (§3)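 Gastric mucosa was scraped from the stomachs after ulcer scoring. 100 mg was homogenized in ice-cold 1.15% KCl and reacted with SDS, acetate buffer (pH 3.5) and 0.8% TBA at 95 °C for 60 min. The product was extracted into n-butanol/pyridine (15:1) and absorbance read at 532 nm. MDA was calculated using ε 1.56 × 10⁵ M⁻¹cm⁻¹ and expressed per 100 mg tissue.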

Rattus norvegicus [4] = assay: Gastrointestinal toxicity in rat assessed as gastric mucosal damage severity index administered at equimolar oral dose relative to 210 mg/kg ibuprofen; assay type: organism-based, Gastric mucosa; parameters: dose 210 mg/kg, route oral; details: in vivo
In short: (§4)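 Rats, six per group, were fasted 24 h with water allowed, then dosed orally in a 0.5% CMC vehicle. They were fed normally for 17 h and then sacrificed. Stomachs were opened along the greater curvature and mucosal lesions scored under a magnifier (0.5 redness to 3.0 for more than 5 ulcers). Severity index is the mean group score minus the control mean.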

Rattus norvegicus [5] = assay: Gastrointestinal toxicity in rat assessed as gastric mucosal damage severity index administered at equimolar oral dose relative to 30 mg/kg fluribiprofen; assay type: organism-based, Gastric mucosa; parameters: dose 30 mg/kg, route oral; details: in vivo; in short: as §4
Rattus norvegicus [6] = assay: Gastrointestinal toxicity in rat assessed as gastric mucosal damage severity index at 210 mg/kg, po; assay type: organism-based, Gastric mucosa; parameters: dose 210 mg/kg, route oral; details: in vivo; in short: as §4
Rattus norvegicus [7] = assay: Inhibition of lipid peroxidation in rat assessed as malondialdehyde level per 100 mg of tissue at 210 mg/kg, po; assay type: functional; in short: as §3
Mus musculus [8] = assay: Analgesic activity in Swiss albino mouse assessed as effect on reaction time for tail withdrawal administered at 70 mg/kg, po after 4 hrs by tail immersion method; assay type: functional
In short: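 Swiss albino mice of either sex (25-30 g), six per group. Compounds were given orally as a suspension in 0.5% w/v CMC in water. Tail-withdrawal reaction time was measured before dosing and 4 h after, by immersing the lower 5 cm of the tail in water held at 55 ± 0.5 °C.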

Rattus norvegicus [9] = assay: Hepatotoxicity in po dosed Wistar albino rat assessed as total protein content after 7 days; assay type: toxicity, organism-based; details: in vivo, 168 h
Rattus norvegicus [10] = assay: Hepatotoxicity in po dosed Wistar albino rat assessed as total albumin content after 7 days; assay type: toxicity, organism-based; details: in vivo, 168 h
Rattus norvegicus [11] = assay: Hepatotoxicity in po dosed Wistar albino rat assessed as alkaline phosphatase activity after 7 days; assay type: toxicity, organism-based; details: in vivo, 168 h
Rattus norvegicus [12] = assay: Hepatotoxicity in po dosed Wistar albino rat assessed as serum glutamate oxaloacetate transaminase activity after 7 days; assay type: toxicity, organism-based; details: in vivo, 168 h
Rattus norvegicus [13] = assay: Hepatotoxicity in po dosed Wistar albino rat assessed as serum glutamate pyruvate transaminase activity after 7 days; assay type: toxicity, organism-based; details: in vivo, 168 h
Rattus norvegicus [14] = assay: Hepatotoxicity in po dosed Wistar albino rat assessed as hepatocyte necrosis after 7 days; assay type: toxicity, organism-based; details: hepatocytes, 168 h
Rattus norvegicus [15] = assay: Gastrointestinal toxicity in rat assessed as gastric mucosal damage severity index at 30 mg/kg, po; assay type: organism-based, Gastric mucosa; parameters: dose 30 mg/kg, route oral; details: in vivo
In short: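 Rats, groups of six, food but not water withheld 24 h; oral dosing in 0.5% CMC. Normal diet for 17 h, then sacrificed. Stomach opened along the greater curvature and inspected under a magnifying glass. Scored 0.5 redness to 3.0 (>5 ulcers); severity index is the group mean score minus the control mean.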

Rattus norvegicus [16] = assay: Antiinflammatory activity in Wistar albino rat assessed as inhibition of carrageenan-induced paw edema at 10 mg/kg, po measured 4 hrs after carrageenan challenge; assay type: functional
In short: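 Wistar albino rats of either sex, 180-200 g, groups of six; oral dosing, vehicle 0.5% CMC. 0.1 mL of 0.1% carrageenan in sterile 0.9% NaCl injected subplantar into the right hind paw 1 h after dosing. Paw volume measured by plethysmometer before and 4 h after carrageenan; percent inhibition calculated.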

Mus musculus [17] = assay: Analgesic activity in Swiss albino mouse assessed as effect on reaction time for tail withdrawal administered at 10 mg/kg, po after 4 hrs by tail immersion method; assay type: functional
In short: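 Swiss albino mice of either sex, 25-30 g, groups of six; oral dosing as suspension in 0.5% w/v CMC in water. Tail immersion: lower 5 cm of tail dipped in water held at 55 ± 0.5 °C. Reaction time taken before and 4 h after dosing.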

Rattus norvegicus [18] = assay: Inhibition of lipid peroxidation in rat assessed as malondialdehyde level per 100 mg of tissue at 30 mg/kg, po; assay type: functional
In short: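 Gastric mucosa scraped from stomachs after ulcerogenicity testing; 100 mg homogenized in 1.15% ice-cold KCl. TBA method with SDS and acetate buffer pH 3.5, heated at 95 °C for 60 min. Extracted into n-butanol/pyridine 15:1, absorbance read at 532 nm. Expressed as nmol MDA/100 mg tissue using ε 1.56 × 10⁵ cm⁻¹ M⁻¹.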

Structure (SMILES) | MIC (Escherichia coli) [µg/mL] | MIC (Candida albicans) [µg/mL] | inhibition in vivo (Rattus norvegicus [1]) [%] | inhibition in vivo (Rattus norvegicus [2]) [%] | MIC (Staphylococcus aureus) [µg/mL] | further results
Cc1ccc(Nc2nn3c(COc4ccc(-c5ccccc5)cc4)nnc3s2)c(C)c1 | 50 (≈ 117 µM) | 100 (≈ 234 µM) | 39.4 |  |  | Activity (Staphylococcus aureus): inactive
CCCCNc1nn2c(C(C)c3ccc(CC(C)C)cc3)nnc2s1 (stereo unspecified) | 100 (≈ 280 µM) | 50 (≈ 140 µM) |  | 80.3 | 200 (≈ 559 µM) | Activity (Rattus norvegicus [3]): 5.78 nmol; UI (Rattus norvegicus [4]): 1
CC(C)Cc1ccc(C(C)c2nnc3sc(Cc4ccccc4Nc4c(Cl)cccc4Cl)nn23)cc1 (stereo unspecified) | 200 (≈ 373 µM) | 200 (≈ 373 µM) |  | 18.2 | 50 (≈ 93.2 µM) | 
CC1COc2c(N3CCN(C)CC3)c(F)cc3c(=O)c(C(=O)O)cn1c23 (stereo unspecified) [OFLOXACIN] | 6.25 (≈ 17.3 µM) |  |  |  | 6.25 (≈ 17.3 µM) | 
CC(C)Cc1ccc(C(C)c2nnc3sc(COc4ccc(Cl)cc4Cl)nn23)cc1 (stereo unspecified) | 25 (≈ 54.2 µM) | 100 (≈ 217 µM) |  | 38.6 | 200 (≈ 433 µM) | 
Clc1ccc(OCc2nn3c(COc4ccc(-c5ccccc5)cc4)nnc3s2)c(Cl)c1 | 50 (≈ 103 µM) | 50 (≈ 103 µM) | 50.8 |  | 25 (≈ 51.7 µM) | 
Clc1ccc(-c2nn3c(COc4ccc(-c5ccccc5)cc4)nnc3s2)cc1 | 25 (≈ 59.7 µM) | 50 (≈ 119 µM) | 78.8 |  | 100 (≈ 239 µM) | UI (Rattus norvegicus [5]): 0.833
Nc1ccccc1-c1nn2c(COc3ccc(-c4ccccc4)cc3)nnc2s1 | 50 (≈ 125 µM) | 25 (≈ 62.6 µM) | 47.7 |  | 25 (≈ 62.6 µM) | 
Cc1ccc(Nc2nn3c(C(C)c4ccc(CC(C)C)cc4)nnc3s2)c(C)c1 (stereo unspecified) | 50 (≈ 123 µM) | 200 (≈ 493 µM) |  | 53 | 200 (≈ 493 µM) | 
c1ccc(Nc2nn3c(COc4ccc(-c5ccccc5)cc4)nnc3s2)cc1 | 25 (≈ 62.6 µM) | 200 (≈ 501 µM) |  |  |  | Activity (Staphylococcus aureus): inactive
CC(C)Cc1ccc(C(C)C(=O)O)cc1 (stereo unspecified) [IBUPROFEN] |  |  |  |  |  | UI (Rattus norvegicus [6]): 2; Activity (Rattus norvegicus [7]): 7.79 nmol; inhibition in vivo at 70 mg/kg (Mus musculus [8]): 74.1%
Fc1ccc(Nc2nn3c(COc4ccc(-c5ccccc5)cc4)nnc3s2)cc1 | 25 (≈ 59.9 µM) |  | 78.2 |  |  | UI (Rattus norvegicus [5]): 0.666; Activity (Candida albicans): inactive; Activity (Rattus norvegicus [9]): 0.9 g/dL; Activity (Rattus norvegicus [10]): 0.71 g/dL; Activity (Rattus norvegicus [11]): 17.07 U/ml; Activity (Rattus norvegicus [12]): 137 U/ml; Activity (Rattus norvegicus [13]): 26.5 U/ml; Activity (Staphylococcus aureus): inactive; Activity (Rattus norvegicus [14]): Non-toxic
CC(C)Cc1ccc(C(C)c2nnc3sc(Nc4ccccc4)nn23)cc1 (stereo unspecified) | 25 (≈ 66.2 µM) |  |  | 68.2 | 100 (≈ 265 µM) | Activity (Candida albicans): inactive; Activity (Rattus norvegicus [3]): 5.12 nmol; UI (Rattus norvegicus [4]): 0.667
CC(C)Cc1ccc(C(C)c2nnc3sc(-c4ccccc4N)nn23)cc1 (stereo unspecified) | 100 (≈ 265 µM) | 12.5 (≈ 33.1 µM) |  | 57.6 | 200 (≈ 530 µM) | 
Nc1ccc(-c2nn3c(COc4ccc(-c5ccccc5)cc4)nnc3s2)cc1 | 200 (≈ 501 µM) | 200 (≈ 501 µM) | 76.5 |  | 50 (≈ 125 µM) | UI (Rattus norvegicus [5]): 0.417
Clc1ccc(-c2nn3c(COc4ccc(-c5ccccc5)cc4)nnc3s2)c(Cl)c1 | 50 (≈ 110 µM) |  |  |  | 25 (≈ 55.1 µM) | 
CC(C)Cc1ccc(C(C)c2nnc3sc(-c4ccc(Cl)cc4Cl)nn23)cc1 (stereo unspecified) | 200 (≈ 464 µM) | 200 (≈ 464 µM) |  | 80.3 | 200 (≈ 464 µM) | Activity (Rattus norvegicus [3]): 5.04 nmol; Activity (Rattus norvegicus [9]): 1.89 g/dL; Activity (Rattus norvegicus [10]): 1.8 g/dL; Activity (Rattus norvegicus [11]): 15.18 U/ml; Activity (Rattus norvegicus [12]): 147.5 U/ml; UI (Rattus norvegicus [4]): 0.333; Activity (Rattus norvegicus [13]): 28.17 U/ml; Activity (Rattus norvegicus [14]): Non-toxic
CC(=O)N1CCN(c2ccc(OCC3COC(Cn4ccnc4)(c4ccc(Cl)cc4Cl)O3)cc2)CC1 (stereo unspecified) [KETOCONAZOLE] |  | 6.25 (≈ 11.8 µM) |  |  |  | 
CCCCNc1nn2c(COc3ccc(-c4ccccc4)cc3)nnc2s1 | 100 (≈ 264 µM) | 25 (≈ 65.9 µM) | 65.9 |  |  | Activity (Staphylococcus aureus): inactive
CC(C(=O)O)c1ccc(-c2ccccc2)c(F)c1 (stereo unspecified) [FLURBIPROFEN] |  |  |  |  |  | UI (Rattus norvegicus [15]): 1.666; inhibition in vivo at 10 mg/kg (Rattus norvegicus [16]): 80.3%; inhibition in vivo at 10 mg/kg (Mus musculus [17]): 69.5%; Activity (Rattus norvegicus [18]): 7.51 nmol
CC(C)Cc1ccc(C(C)c2nnc3sc(Nc4ccc(F)cc4)nn23)cc1 (stereo unspecified) | 200 (≈ 506 µM) | 200 (≈ 506 µM) |  | 28 | 200 (≈ 506 µM) | 
CC(C)Cc1ccc(C(C)c2nnc3sc(-c4ccc(N)cc4)nn23)cc1 (stereo unspecified) | 12.5 (≈ 33.1 µM) | 200 (≈ 530 µM) |  | 78.8 | 200 (≈ 530 µM) | Activity (Rattus norvegicus [3]): 5.65 nmol; UI (Rattus norvegicus [4]): 0.75
c1ccc(-c2ccc(OCc3nnc4sc(-c5ccccc5)nn34)cc2)cc1 | 25 (≈ 65 µM) |  | 65.1 |  | 25 (≈ 65 µM) | Activity (Candida albicans): inactive
